PGC1a acetyl inh: inhibitors of PGC1a acetylation signal, primary screen, cell-based, U2OS, AlphaScreen, inhibitor mode | 350,000 compounds, 0.17% hits | AID 651687, 2012 | inhibition, % at 15.6 µM | AlphaScreen anti-acetyl-lysine; with virally co-expressed GCN5 acetyltransferase;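 active = every replicate shows inhibition of at least 40%; inconclusive = mean inhibition at least 40% but some replicate below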
XiGFP reactiv: activators of inactive X chromosome reactivation, primary screen, imaging, XiGFP fibroblasts, GFP high-content imaging, set 2; 360,000 compounds, 0.055% hits; activation, % at 7.58 µM; AID 743238, 2013; XiGFP mouse fibroblasts, % GFP-positive cells imaging, 3 d; cells co-treated with 5-aza-dC sensitizer; scaled so ellipticine positive control = 100%;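 active = mean normalized replicate activation at least 10% and every replicate at or above 10%; inconclusive = only one of the two criteria met; inactive = mean below 10% and not all replicates reach 10%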
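Material: XiGFP fibroblasts, SV40-immortalized. Buffer or medium: DMEM plus 5-aza-dC sensitizer. Compound: single concentration per compound, delivered by pin transfer. Times: 3 days compound exposure. Controls: ellipticine 6 µM.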
FN deposit inh: inhibitors of fibronectin matrix deposition, primary screen, AH1F cells, Alexa488-fibronectin fluorescence, plate reader; AH1F fibroblasts, overnight; inhibition, % at 12.6 µM; 350,000 compounds, 0.086% hits; AID 743247, 2014;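 active = mean inhibition across replicates of 30% or more, regardless of how many single replicates reach that level; inconclusive = mean under 30% yet at least half of replicates reach 30%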
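Measured by – fluorescence 485/525 nm · System – AH1F fibroblast monolayer, labelled fibronectin deposition · Amount – 10000 cells per well · Buffer or medium – serum-reduced DMEM (2% serum) · Doses – single dose, pinned · Also added – fluorescent fibronectin at 24 nM final · Schedule – 1 h cell attachment, overnight exposure to compound and label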
F508del corr: F508del CFTR correction, initial screen, CFBE line, single point; activity (quench increase), % at 7.58 µM; CFBE cells, YFP halide quenching; stimulated with forskolin plus potentiator P3; % fluorescence drop versus neutral controls; AID 720511, 2013; 350,000 compounds, 0.36% hits;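 active = mean added fluorescence quench of at least 8% versus neutral control, with both replicates also reaching 8%; inconclusive = only one of the mean or replicate conditions met; inactive = mean below 8% and not both replicates reaching 8%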;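 also: cells transiently co-express mutant CFTR-F508del with the halide-sensitive YFP; corrector assay measuring rescue of mutant channel to the surface after 24 h compound exposure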
DENV2 CPE: inhibitors of DENV2 cytopathic effect, primary screen, cell-based, plate reader, single concentration; CPE inhibition, % at 9.99 µM; AID 651640, 2012; DENV2-infected cells, cytopathic effect rescue; 350,000 compounds, 1.7% hits; in the data active = CPE inhibition above about 20%, passing the limit was not always enough; inconclusive = no clear call, values can overlap the other calls; tested in BHK-21 cells
Cneo AK release: Cryptococcus neoformans cell lysis inducers, primary screen, AK release luminescence, single concentration; C. neoformans lysis, adenylate kinase release luminescence, 4 h; normalised: neutral wells 0, clomiphene wells 100; lysis activity, % at 15 µM; 360,000 compounds, 0.2% hits;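 active = mean lysis activity across replicates of at least 80%, whatever share of replicates individually reach that level; inactive = mean lysis activity below 80%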
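Assay system: log-phase C. neoformans yeast / Quantity: yeast cell density of 5 × 10^6 cells/mL / Medium: fresh YPD growth medium / Compound: single dose / Timing: static 4 h at 37 °C with compound, 1 h detection / Measured by: adenylate kinase release luminescence / Read-out: lysis from increased AK signal / Benchmarks: Clomiphene as positive lysis control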
Of the large screens only hits and unclear results are named; the others gave an inactive call; ! = a repeat was not active. Shown are actives, neighbours in structure and some others; about 1.9% of the full set was active somewhere.

COC(=O)CCc1cccc(CCC(=O)OC)c1	DENV2 CPE 46
O=C(N/N=C/c1c[nH]c2ccccc12)c1cccs1	DENV2 CPE 46
COc1ccccc1NC1=C(NC(C)=O)C(=O)c2ccccc2C1=O	F508del corr 8.2 (no result: PGC1a acetyl inh, DENV2 CPE, Cneo AK release)
C[C@@H]1CN([C@@H](C)CO)C(=O)c2cc(NC(=O)C3CCCCC3)ccc2O[C@@H](C)CCCCO[C@@H]1CN(C)C(=O)Nc1ccc(C(F)(F)F)cc1	none (no result: FN deposit inh)
CCOc1ccc(C(=O)Nc2ccc(CN3CCOCC3)cc2)cc1Br	DENV2 CPE 37
O=C(C[C@@H]1CC[C@H]2[C@@H](COC[C@@H](O)CN2C(=O)c2ccccc2F)O1)NCc1ccccc1	DENV2 CPE inconclusive
CN(C)C(=O)c1cccc(-c2ccc3c(c2)[C@@H]2[C@@H](CCN2C(=O)c2cccc(F)c2)[C@H](CO)N3C)c1	DENV2 CPE 39
N#C/C(=C\c1ccc2c(c1)OCCO2)C(=O)NC1CCCCC1	DENV2 CPE 62 (no result: PGC1a acetyl inh, F508del corr, Cneo AK release)
C[C@@H]1CN([C@@H](C)CO)C(=O)c2cc(-c3cccc(F)c3)cnc2O[C@@H]1CN(C)Cc1cccnc1	none (no result: PGC1a acetyl inh)
CC(=O)c1c(C)[nH]c(C(=O)OCC(=O)NCc2ccc(Cl)cc2)c1C	F508del corr 12
CN1CCCN=C1/C=C/c1cccs1	DENV2 CPE 74 (no result: PGC1a acetyl inh)
C[C@@H]1CN([C@@H](C)CO)C(=O)c2cc(Br)cnc2O[C@H]1CN(C)CC1CCOCC1	none
CC(C)NC(=O)N1CC[C@@H]2[C@@H](CO)N(C)c3ccc(-c4cccc(F)c4)cc3[C@@H]21	Cneo AK release 92
CO[C@H]1CN(C)C(=O)c2ccc(NC(=O)Nc3ccc(Cl)cc3)cc2OC[C@H](C)N(C)C[C@H]1C	DENV2 CPE 27 (no result: PGC1a acetyl inh, F508del corr)
COc1ccc(NC(=O)Nc2ccc3c(c2)CC(=O)N([C@@H](C)CO)C[C@@H](C)[C@@H](CN(C)S(=O)(=O)c2cccs2)O3)cc1	none
COc1cc(C(O)CO)ccc1OS(=O)(=O)O (stereo not drawn)	F508del corr 10.0 (no result: PGC1a acetyl inh)
COc1ccc(NC(=O)N(C)C[C@@H]2Oc3cc(C#CCC(C)C)ccc3S(=O)(=O)N([C@H](C)CO)C[C@@H]2C)cc1	F508del corr 9.2 (no result: FN deposit inh)
CO[C@@H](CN(C)S(=O)(=O)c1ccc(C)cc1)[C@H](C)CN([C@@H](C)CO)S(=O)(=O)c1cccc(Cl)c1	F508del corr 11
Clc1ccc(-c2cnc3n2CCC3)cc1	none (no result: XiGFP reactiv, F508del corr, DENV2 CPE)
C[C@@H]1CCCCO[C@H](CN(C)C(=O)CCCN(C)C)[C@@H](C)CN([C@@H](C)CO)C(=O)c2cc(NC(=O)Nc3ccc4c(c3)OCO4)ccc2O1	DENV2 CPE 47.4
C[C@@H]1CN([C@H](C)CO)C(=O)c2c(c3ccccc3n2C)-c2ccccc2CO[C@@H]1CN(C)Cc1ccc2c(c1)OCCN2C	none (no result: Cneo AK release)
O=S(=O)(c1ccc(F)cc1)N1CC[C@@H]2[C@@H](CO)Nc3ccc(C#Cc4cccc(F)c4)cc3[C@@H]21	DENV2 CPE 24 (no result: Cneo AK release)
CCCNC(=O)Nc1ccc2c(c1)C(=O)N(C)C[C@H](OC)[C@H](C)CN(C)[C@H](C)CO2	DENV2 CPE 38
COc1cc(C=C2CN(C)C(=O)C2=O)ccc1O	none
O=C(NCCN1CCCCC1)[C@H]1N[C@H]2c3ccc(-c4ccncc4)c(=O)n3C[C@H]2[C@@H]1CO	Cneo AK release 98 (no result: PGC1a acetyl inh, FN deposit inh)
O=C(Nc1cc(F)cc(F)c1)c1sc(Cl)nc1-c1ccccc1	DENV2 CPE 68
COC(=O)c1ccc(C(=O)NC2CCCc3c2cnn3-c2cc(F)cc(F)c2)nc1 (stereo not drawn)	F508del corr 9.6 (no result: PGC1a acetyl inh)
C[C@@H]1CN([C@@H](C)CO)C(=O)c2cccc(N(C)C)c2O[C@H]1CN(C)Cc1ccc(-c2ccccc2)cc1	none (no result: FN deposit inh)
C[C@@H]1CN([C@@H](C)CO)C(=O)c2cc(NC(=O)CCC(F)(F)F)ccc2O[C@@H]1CN(C)Cc1ccc2c(c1)OCO2	DENV2 CPE 29
CCCN(C)C[C@H]1OCCCC[C@@H](C)Oc2ccc(NS(=O)(=O)c3ccc(C)cc3)cc2C(=O)N([C@H](C)CO)C[C@H]1C	none (no result: FN deposit inh)
Cc1cccc(NCCC#N)c1	none (no result: F508del corr, DENV2 CPE)
Cc1nnc(NC(=O)CSc2ncc(-c3ccccc3)[nH]2)s1	PGC1a acetyl inh 88.3
C[C@@H]1CN([C@@H](C)CO)C(=O)c2cc(NS(=O)(=O)c3ccccc3)ccc2O[C@@H](C)CCCCO[C@@H]1CN(C)C(=O)C1CCCCC1	none
O=C(C1CCCC1)N1CC2(C1)[C@@H](c1ccccc1)[C@@H](CO)N2Cc1cncnc1	none (no result: PGC1a acetyl inh, Cneo AK release)
O=C(C[C@H]1C=C[C@@H](NC(=O)Nc2ccc3c(c2)OCO3)[C@@H](CO)O1)NCc1ccc(F)cc1	none (no result: FN deposit inh, Cneo AK release)
O=C(C1CCOCC1)N1C[C@H]2[C@@H](c3ccccc31)[C@@H](CO)N2Cc1ccccc1Cl	Cneo AK release 100.0 (no result: FN deposit inh)
C[C@@H]1CN([C@@H](C)CO)S(=O)(=O)c2ccc(C3=CCCC3)cc2O[C@H]1CN(C)C(=O)c1ccccc1	none (no result: FN deposit inh)
CCNC(=O)C[C@H]1CC[C@@H]2[C@@H](COc3ccc(NC(=O)c4ccccc4Cl)cc3C(=O)N2C)O1	none
Cn1cnc(S(=O)(=O)N[C@H]2CC[C@H](CC(=O)Nc3ccccc3)O[C@H]2CO)c1	none
COc1ccc2c3c(n(C)c2c1)[C@@H](CO)N(C(=O)C1CC1)CC31CN(C(=O)Nc2cccc(F)c2)C1	none (no result: PGC1a acetyl inh, FN deposit inh, Cneo AK release)
CCNc1nc(NCC)nc(C(=O)OCCO)n1	DENV2 CPE 29
CC(C)C1Cc2[nH]c(=S)[nH]c(=O)c2C(c2ccc(F)cc2)O1 (stereo not drawn)	DENV2 CPE 32
Cc1ccc2cc(CN(CC3CCCO3)C(=S)Nc3ccccc3)c(=O)[nH]c2c1C (stereo not drawn)	F508del corr 12 (no result: PGC1a acetyl inh, DENV2 CPE, Cneo AK release)
C=CCN1Cc2ccccc2C[C@@]2(COC(c3ccc(OCCCO)cc3)=N2)C1=O	DENV2 CPE 24 (no result: XiGFP reactiv, FN deposit inh)
